Screening data from PubChem BioAssay.
MIN6 prolif = MIN6 beta-cell proliferation induction; proliferation, % at 10 µM; AID 2380; actives 0.29% (n = 330,000); MIN6 cells proliferation, ATPlite luminescence, 48 h; cells starved in 0.2% serum; 100% = growth in 10% serum;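 active = compounds whose signal lies at least 3.5 SD above the mean of all wells on their plate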;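 note: 0% = DMSO-treated cells in low-serum medium and 100% = 10% serum control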
FLuc stim CS = firefly luciferase counter-screen for stimulation assays. activation factor at 10 µM. ATPlite luciferase biochemical, luminescence, 10 min; 0 = ATP-free wells, 1 = DMSO control. 200,000 tested, under 10 active;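 active = luciferase activation factor, scaled between plate controls, of at least 2 with compound at 10 µM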
Target sequence (P08659 whole entry, looked up): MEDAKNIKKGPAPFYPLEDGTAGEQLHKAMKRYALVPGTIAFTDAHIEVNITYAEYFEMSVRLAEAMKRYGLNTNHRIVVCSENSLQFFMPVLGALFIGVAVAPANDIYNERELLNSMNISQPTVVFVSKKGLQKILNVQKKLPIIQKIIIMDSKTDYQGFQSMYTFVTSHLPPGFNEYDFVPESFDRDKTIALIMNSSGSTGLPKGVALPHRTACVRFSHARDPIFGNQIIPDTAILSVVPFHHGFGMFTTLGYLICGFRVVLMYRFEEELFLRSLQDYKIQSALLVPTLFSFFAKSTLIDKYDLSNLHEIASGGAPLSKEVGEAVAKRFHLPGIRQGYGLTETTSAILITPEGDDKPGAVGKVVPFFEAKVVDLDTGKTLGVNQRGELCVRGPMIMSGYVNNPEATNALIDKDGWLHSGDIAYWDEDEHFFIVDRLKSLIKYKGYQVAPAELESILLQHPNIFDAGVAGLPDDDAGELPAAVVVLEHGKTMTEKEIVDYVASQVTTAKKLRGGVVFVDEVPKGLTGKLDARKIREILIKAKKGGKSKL
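Assay system: Luciferase/luciferin detection reagent, cell-free biochemical luciferase assay / Also added: ATP substrate / Schedule: 10 min at ambient temperature / Measured by: luminescence measurement of luciferase light output / Benchmarks: low control with PBS replacing ATP, high control enzyme plus ATP without compound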
FLuc inhib CS = Photinus pyralis luciferase inhibition counter-screen; AID 1006; ATPLite firefly luciferase biochemical luminescence, 10 min; inhibition, % at 10 µM; actives 1.5% (n = 200,000);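 active = inhibition above about 50% when tested at 10 µM, limit read from the data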
TRAIL sens C8 = sensitizes caspase-8 expressing cells to TRAIL; NB7+C8 cells + TRAIL, ATPlite viability luminescence; inhibition (viability loss, TRAIL sensitization), % at 10 µM; actives 1% (n = 360,000); AID 624354;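 active = compounds causing at least 50% loss of cell viability in the single-dose screen, relative to plate controls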
iPSC survival up = hiPSC single-cell survival enhancement. survival enhancement, % at 20 µM. ATPlite luminescence; 100% = ROCK inhibitor wells, 0% = DMSO. AID 602274. actives 0.044% (n = 360,000); in the data active = survival enhancement above about 18%;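 note: cells exposed to compounds for 16 hours before the ATP read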
PPC-1+TRAIL kill = PPC-1 cancer cell killing with TRAIL present. cell killing (% activity), % at 4 µM or 5 µM. PPC-1 cells + TRAIL, ATPLite viability luminescence. actives 0.41% (n = 220,000);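 active = cell killing above 50% in the first pass at 4 µM, then a duplicate retest at 5 µM averaging 50% or more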;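 note: plate controls were cells with TRAIL plus DMSO for no effect and medium-only wells lacking cells for full effect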
An asterisk follows results filed as active; / = no result shown. An excerpt weighted towards active compounds, which were near 1.8% of everything screened.

SMILES | MIN6 prolif | FLuc stim CS | FLuc inhib CS | TRAIL sens C8 | iPSC survival up | PPC-1+TRAIL kill
Cc1ccc(C2C(=O)c3ccccc3C2=O)cc1 | -3.4 | / | / | -4.8 | 0.0 | /
CCN(CC(=O)Nc1ccc(NC(C)=O)cc1)C(=O)Cc1cccc2ccccc12 | -1.4 | / | / | 5.8 | -0.3 | /
O=C(CNC(=O)c1ccc(-c2ccccc2)cc1)Nc1cccc(CO)c1 | 0.5 | / | / | 6.1 | -0.7 | /
Cc1ccc(N=Nc2cc(C)ccc2N)cc1 | -4.3 | / | / | 68.6* | -0.8 | 34.1
Cc1ccc(S(=O)(=O)/N=C2\C(=O)c3ccccc3C([O-])=C2n2cc[n+](CCC(C)C)c2)cc1 | -2.6 | 1 | -2.8 | 36.9 | -1.7 | -7.4
O=C(CSC(=S)N1CCOCC1)Nc1ccc(S(=O)(=O)Nc2ncccn2)cc1 | 2.6 | / | / | 7.2 | 0.0 | /
COc1ccc(N(Cc2cc(=O)[nH]c3ccccc23)C(=O)CCl)cc1 | -4.0 | / | / | 95.5* | -0.1 | /
Cc1cc(-c2nc(-c3ccncc3)no2)ccc1[N+](=O)[O-] | -2.2 | / | / | -10.0 | 1.4 | /
Cc1ccc(OCCC(=O)Nc2cc(S(=O)(=O)N3CCOCC3)ccc2N2CCCC2)cc1 | / | / | / | -20.1 | -0.5 | /
Cc1cc(C(=O)Nc2sc3c(c2C#N)CCC3)no1 | -4.7 | 0.3 | 65.9* | 50.9* | -1.2 | 24.2
O=C1[C@H]2[C@@H](/C=C/c3ccccc3)N3C(=O)CN(CC4CC4)C(=O)[C@@]3(Cc3ccccc3)[C@H]2C(=O)N1c1ccccc1 | -3.0 | / | / | 54.9* | -0.2 | /
COC(=O)c1c(NC(=O)COc2ccc(Cl)cc2)sc2c1CC(C)(C)NC2(C)C | -7.0 | / | / | 73.3* | -0.3 | /
CCCCc1ccc(-c2ccc(C)cc2O)nc1 | -3.0 | 0.2 | 75.4* | 42.6 | -2.0 | 33.7
COc1ccc(-c2cn(Cc3ccc(C(=O)c4ccccc4)cc3)nn2)cc1 | -8.9 | / | / | / | / | /
CN(Cc1ccccc1)C(=O)[C@@H]1CCCN1S(=O)(=O)c1ccc(Cl)cc1 | -2.2 | / | / | -7.0 | 0.0 | /
COc1cccc(-c2cnc(C(O)c3c(C)cc(C)cc3C)[nH]2)c1 (centres undefined) | / | / | / | -13.1 | 1.1 | /
CCc1nc2c(OCc3ccc(OC)cc3)cccn2c1N(C)C(=O)c1ccco1 | / | / | / | 10.8 | -0.3 | /
O=C(CN(C1CCCCC1)S(=O)(=O)c1ccccc1)NCC1CCCO1 (centres undefined) | 0.0 | / | / | -12.8 | -0.4 | /
CCCOc1ccc(/C=N/Nc2ccccn2)cc1OC | 0.2 | 0.4 | 58.5* | 31.0 | -0.6 | 25.3
COc1ccccc1C=NN=C(NN=Cc1ccccc1OC)NN=Cc1ccccc1OC | / | / | / | 68.8* | -0.4 | /
C(=C\c1ccccc1)/C=N/Nc1nc2ccccc2[nH]1 | -5.9 | 0.4 | 63.1* | 3.8 | -2.2 | 20.7
COC(=O)[C@]12CCCCC=C1N(CCc1ccc(OC)c(OC)c1)C(=O)[C@H](CC(=O)NCc1cccc3ccccc13)C2 | / | / | / | 5.2 | / | /
CCn1c(-c2cc(-c3ccc(C)c(C)c3)nc3ccccc23)n[nH]c1=S | -2.6 | 0.5 | 53.0* | / | / | 1.0
CCCCCn1cnnc1SCC(=O)c1ccc2c(c1)OCO2 | -2.8 | / | / | -2.9 | -0.3 | /
Cc1ccc(NC(=O)C2C(=O)N(C)c3ccccc32)cc1 (centres undefined) | -1.6 | 0.2 | 76.3* | -4.8 | 0.6 | 26.8
SMILES | MIN6 prolif | FLuc stim CS | FLuc inhib CS | TRAIL sens C8 | iPSC survival up | PPC-1+TRAIL kill
O=C(O)/C=C/c1cccc(NC(=O)c2ccc(Cl)cc2)c1 | -1.5 | 0.3 | 67.6* | 20.9 | -0.6 | /
N=c1oc2cc(O)ccc2cc1C(=O)Nc1ccc(Cl)cc1 | -6.9 | / | / | 48.5* | -0.6 | /
O=C(NCc1ccc2c(c1)OCO2)c1nc(S(=O)(=O)Cc2ccccc2F)ncc1Cl | -7.9 | / | / | 30.5 | -0.5 | /
Cc1cc(=O)[nH]c2nnc(-c3ccc(Cl)cc3)n12 | -3.0 | / | / | 67.7* | -0.6 | /
CCOC(=O)Nc1nc2ccc(Cn3cccc3)cc2[nH]1 | / | / | / | 17.5 | -1.6 | /
COc1ccc(/C=N/NC(=S)Nc2cccc(C(=O)O)c2)cc1OC | 0.0 | 0.5 | 45.6 | 13.9 | -0.4 | 42.9
COc1ccc(NC(=O)Nc2ccccc2C(N)=O)cc1 | 3.0 | 0.2 | 83.9* | -2.0 | -2.8 | -1.7
O=C(Nc1ccc2c(c1)OCCO2)c1ccco1 | -2.3 | 0.5 | 50.4* | 34.9 | -3.0 | 26.3
CC(C)N=C1NN=C(c2ccc(F)cc2)CS1 | -4.4 | 0.4 | 58.4* | 32.6 | -1.1 | 13.6
COc1cccc(CN2C(=NC(=O)CCC3CCCC3)SC3CS(=O)(=O)CC32)c1 (centres undefined) | 0.3 | / | / | 7.2 | -0.3 | /
CC[n+]1c(/C=C/c2ccc(OC)c(OC)c2)ccc2ccccc21 | -0.8 | / | / | -12.2 | -0.1 | /
CC(C)C(=O)Nc1cccc(-c2cn3ccccc3n2)c1 | 0.0 | 0.7 | 30.6 | -4.3 | 2.0 | -5.0
CCOC(=O)/C(C#N)=C/c1cc(C)n(-c2ccccc2)c1C | -3.1 | 0.2 | 75.8* | 49.7* | -1.3 | 42.2
COC(=O)C1=C(C)N(Cc2ccccc2)C(=NCc2ccc(OC)cc2)N[C@H]1c1cccc(F)c1 | -8.5 | / | / | 16.3 | -3.8 | /
CCc1ccc(-c2cn3c(n2)SCC3)cc1 | -2.8 | 0.4 | 64.1* | 28.8 | -2.0 | 31.0
COc1cc2c(cc1OC)C(C1C(=O)CC(C)(C)CC1=O)N(C(=O)CCl)CC2 (centres undefined) | -3.1 | 1.1 | -5.5 | -10.8 | 1.3 | 11.5
CCC(Cc1ccccc1)NC(=O)C1CCN(S(=O)(=O)c2ccc3c(c2)CC(C)N3C(C)=O)CC1 (centres undefined) | -1.6 | / | / | -1.6 | -0.1 | /
COCCOCCn1c(/C=C/c2ccccc2)nc2ccccc21 | -4.3 | 0.2 | 83.5* | 52.5* | -2.0 | 47.8
CCOc1cc(/C=N/N=C(N)N)ccc1OCc1ccc(Cl)cc1 | / | 1 | -3.4 | 86.6* | -4.0 | 50.2*
CCOc1ccc(NC(=O)Nc2ccc(NC(C)=O)cc2)cc1 | -0.8 | 1.1 | -5.2 | 0.6 | -1.9 | 6.8
Cc1ccnc(N/N=C/c2ccccc2)n1 | -4.0 | 0.5 | 51.2* | 17.4 | 0.5 | -2.8
Cn1c(/N=C/c2c[nH]c3ccccc23)nc2ccccc21 | -2.1 | 0.1 | 87.8* | 38.0 | -1.3 | -6.8
COc1ccc(O)c(/C=N/NC(=S)Nc2cccnc2)c1 | -6.3 | 0.6 | 36.1 | 65.3* | -0.1 | 47.8
CCNC(=O)NC(=O)C(C)OC(=O)C1CCN(S(=O)(=O)c2ccccc2C(=O)OC)CC1 (centres undefined) | 4.2 | 1 | -3.4 | 6.6 | -0.3 | -3.7
Clc1ccc(SCc2nc3ccccc3[nH]2)cc1 | -3.8 | 0.8 | 19.0 | 16.8 | -2.8 | 20.2
O=C1/C(=C/N(C(=O)c2ccco2)c2ccc(Cl)cc2)Sc2ccccc21 | / | 0.1 | 86.3* | 55.0* | -1.3 | 31.4
CC(C)COc1ccc(/C=C2/Sc3ccccc3C2=O)cc1 | -2.7 | 0.4 | 57.3* | 23.0 | -3.8 | 9.4
CN1CCN(C2CN(Cc3ccc(F)cc3)S(=O)(=O)C2)CC1 (centres undefined) | / | / | / | 5.1 | -2.2 | /
O=C(NCc1ccc(Cl)cc1)C1CC(O)CN1S(=O)(=O)c1ccc(Cl)cc1 (centres undefined) | 5.1 | / | / | -4.9 | 0.7 | /
